In PubChem BioAssay AID1230 (PCMD, 2008):
The whole screen tested about 210,000 compounds, of which about 220 (0.1%) were called active. The full list was thinned out, with actives kept by preference. A number with no mark means an inactive call.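 How the source made its calls: active means signal enhancement of 30% or more; inactive means the rest.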

Biological target: E3 ubiquitin-protein ligase Mdm2 (Homo sapiens) (UniProt Q00987)
Experiment: MDM2-luciferase reporter signal enhancers, primary screen, MDM2 E3 ligase inhibitor project, cell-based, luminescence, 1536-well (AID 1230);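 further: luminescence tracks abundance of the self-degrading MDM2-luciferase fusion protein; higher signal means inhibition of MDM2 E3 ligase activity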
Conditions: cell-based MDM2 ubiquitination luciferase reporter, 2 h; at 5 µM; active compounds read high; 0 = plate control, 100 = twice control, blank-subtracted
Summary of the method: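 Assay system: stable mammalian line carrying autodegrading MDM2–luciferase fusion reporter; Input: 2000 cells in each well; Compound dosing: single-point 5 µM; Schedule: 2 h compound exposure at 37 °C; Signal: SteadyLite luciferase luminescence after 15 min room-temperature reagent incubation; Evaluation: % luminescence enhancement versus blank-corrected plate control mean; Benchmarks: plate controls and plate blanks.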

Chain of E3 ubiquitin-protein ligase Mdm2 (Homo sapiens) (Q00987 whole entry, looked up, the tested form may be a part): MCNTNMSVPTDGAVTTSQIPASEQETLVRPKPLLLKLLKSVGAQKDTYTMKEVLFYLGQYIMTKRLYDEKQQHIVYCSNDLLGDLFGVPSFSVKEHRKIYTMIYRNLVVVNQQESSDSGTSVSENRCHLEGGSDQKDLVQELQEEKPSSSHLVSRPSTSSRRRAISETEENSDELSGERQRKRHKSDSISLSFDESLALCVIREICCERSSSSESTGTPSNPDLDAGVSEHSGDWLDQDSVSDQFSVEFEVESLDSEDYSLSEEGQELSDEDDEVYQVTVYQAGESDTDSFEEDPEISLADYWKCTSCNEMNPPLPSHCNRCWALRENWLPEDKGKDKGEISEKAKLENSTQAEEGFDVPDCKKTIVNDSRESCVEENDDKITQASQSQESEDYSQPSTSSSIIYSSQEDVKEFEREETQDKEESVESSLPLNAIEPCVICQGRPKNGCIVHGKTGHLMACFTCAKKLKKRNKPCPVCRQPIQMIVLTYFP

Row | SMILES | signal enhancement
1 | NS(=O)(=O)c1ccc(NC(=O)COC(=O)c2cc3ccccc3oc2=O)cc1 | -3.08%
2 | COc1ccccc1CNC(=O)Cn1c(=O)oc2cc(Cl)ccc21 | -8.67%
3 | CC(C)(C)c1cc(P(=O)(c2ccccc2)c2ccccc2)ccc1O | -14%
4 | COc1ccc(OC)c(-n2c(-c3ccn[nH]3)n[nH]c2=S)c1 | -7.17%
5 | CCOC(=O)Cn1nnnc1C | 38.2% (active)
6 | CC(C)(C)c1cc(NC(=O)NN2CCOCC2)nn1-c1c(Cl)cc(Cl)cc1Cl | -17.5%
7 | O=C1NC[C@@H](Cc2ccc(O)cc2)N(CCc2cccc(F)c2)C1=O | 10.9%
8 | O=C(Oc1ccccc1C(=S)N1CCCCC1)c1cc([N+](=O)[O-])cc([N+](=O)[O-])c1 | -1.87%
9 | COc1ccc(/C=C/C(=O)Nc2cccnc2)cc1OC | -3.38%
10 | FC(F)(F)c1nc(-c2ccccc2)ncc1-c1nnnn1-c1ccccc1 | -9.19%
11 | Cc1cc(C)cc(NS(=O)(=O)c2ccc(F)cc2)c1 | -8.71%
12 | C/C(=N/Nc1nc(-c2ccccc2)c(CC(=O)O)s1)c1ccccc1 | -20.1%
13 | Cc1cccc(-[n+]2c(-c3cccc(Br)c3)[nH]c3nc4ccccc4nc32)c1 | -76.7%
14 | CCOC(=O)c1oc2c(CN3CCN(CCO)CC3)c(O)c(CC)cc2c(=O)c1-c1nc2ccccc2s1 | -10.7%
15 | O=c1cc(CCl)nc2scc(-c3ccccc3)n12 | -0.33%
16 | O=C1CCCCC1C(=O)c1ccccc1 (stereo not drawn) | -74.7%
17 | NC(=O)CC(NC(=O)Cc1cccc2ccccc12)c1ccc(NCc2cc(F)ccc2F)c([N+](=O)[O-])c1 (stereo not drawn) | 5.13%
18 | C=CCC1(C#N)C(=S)NC(C)=C(C(=O)OCC)C1c1ccccc1 (stereo not drawn) | 9.19%
19 | CNC(=S)NNC(=O)c1oc2nc(-c3ccccc3)cc(-c3ccco3)c2c1N | -16.3%
20 | Cc1cc(C)cc(OCC(=O)NNC(=O)CCN2C(=O)c3ccccc3C2=O)c1 | 31.1% (active)
21 | Cc1ccc2c(C)c(C(=O)N3CCC(N4CCC(C(=O)NC5CC5)CC4)CC3)oc2c1 | -9.89%
22 | Cc1cccc(N2CCN(Cc3nc(C4CC4)no3)CC2)n1 | 2.81%
23 | COc1cccc(C2Nc3cccc4cccc(c34)N2)c1 | -2.34%
24 | N/C(=N\OC(=O)Nc1ccccc1)c1ccno1 | -4.12%
25 | Clc1ccc(-c2cc(-c3ccccn3)on2)c(Cl)c1 | -77.9%
26 | O=S(=O)(Nc1ccc(OC(F)(F)F)cc1)c1cccc2nonc12 | 7.33%
27 | Cn1c(C(=O)NCCCN2CCCCC2)cc2sccc21 | -19.5%
28 | c1csc(-c2nnc(COc3ncnc4sccc34)o2)c1 | -10.9%
